ChEMBL document CHEMBL5705905, “Pharmacological targeting of kinases MST1 and MST2 augments tissue repair and regeneration” (Sci Transl Med, 2016)
Activity calls are given as the source filed them. The calls are words filed in the database; no cut-off is given here.

Columns and labels:
[1] = target: Serine/threonine-protein kinase tousled-like 1 (Homo sapiens) (UniProt Q9UKI8); test: Inhibition of TLK1 (unknown origin) assessed as remaining activity at 1 uM by Kinome scan method relative to control
[2] = target: SNF-related serine/threonine-protein kinase (Homo sapiens) (UniProt Q9NRH2); test: Inhibition of SNRK (unknown origin) assessed as remaining activity at 1 uM by Kinome scan method relative to control
[3] = target: Dual specificity mitogen-activated protein kinase kinase 3 (Homo sapiens) (UniProt P46734); test: Inhibition of MEK3 (unknown origin) assessed as remaining activity at 1 uM by Kinome scan method relative to control
[4] = target: Dual specificity mitogen-activated protein kinase kinase 6 (Homo sapiens) (UniProt P52564); test: Inhibition of MEK6 (unknown origin) assessed as remaining activity at 1 uM by Kinome scan method relative to control
[5] = tested on: Tyrosine-protein kinase ABL1 (Homo sapiens), P00519 [F317I]; test: Inhibition of ABL1 F317I mutant (unknown origin) assessed as remaining activity at 1 uM by Kinome scan method relative to control
In short: (§1)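 Active-site-dependent competition-binding (KINOMEscan) panel of 468 kinases, test compound at 1 μM (from a 10 mM DMSO stock). Read-out is ctrl% = (test signal − positive control signal)/(negative control signal − positive control signal) × 100. DMSO is the negative control (100%) and a control compound is the positive control (0%). Lower ctrl% means tighter binding.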

[6] = tested on: Epidermal growth factor receptor (Homo sapiens), P00533 [UNDEFINED MUTATION]; test: Inhibition of EGFR L747-S752del/P753S mutant (unknown origin) assessed as remaining activity at 1 uM by Kinome scan method relative to control
Aurora kinase A = Aurora kinase A (Homo sapiens, UniProt O14965); test: Binding affinity to AURKA (unknown origin) assessed as dissociation constant
Sequence of Aurora kinase A (O14965 whole entry): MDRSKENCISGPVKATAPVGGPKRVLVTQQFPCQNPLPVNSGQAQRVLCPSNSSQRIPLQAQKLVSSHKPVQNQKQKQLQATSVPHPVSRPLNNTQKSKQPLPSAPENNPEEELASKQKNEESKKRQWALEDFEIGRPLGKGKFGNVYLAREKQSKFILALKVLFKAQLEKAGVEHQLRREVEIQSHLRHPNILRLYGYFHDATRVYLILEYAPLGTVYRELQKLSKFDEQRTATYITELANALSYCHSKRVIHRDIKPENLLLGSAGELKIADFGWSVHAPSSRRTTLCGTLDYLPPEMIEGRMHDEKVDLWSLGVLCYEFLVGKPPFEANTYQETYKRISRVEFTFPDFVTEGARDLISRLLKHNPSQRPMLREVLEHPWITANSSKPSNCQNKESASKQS

[7] = target: Ephrin type-B receptor 4 (Homo sapiens) (UniProt P54760); test: Inhibition of EPHB4 (unknown origin) assessed as remaining activity at 1 uM by Kinome scan method relative to control
[8] = target: Ephrin type-A receptor 4 (Homo sapiens) (UniProt P54764); test: Inhibition of EPHA4 (unknown origin) assessed as remaining activity at 1 uM by Kinome scan method relative to control
[9] = target: Homeodomain-interacting protein kinase 3 (Homo sapiens) (UniProt Q9H422); test: Inhibition of HIPK3 (unknown origin) assessed as remaining activity at 1 uM by Kinome scan method relative to control
Sequence of Homeodomain-interacting protein kinase 3 (Homo sapiens) (Q9H422 whole entry, looked up): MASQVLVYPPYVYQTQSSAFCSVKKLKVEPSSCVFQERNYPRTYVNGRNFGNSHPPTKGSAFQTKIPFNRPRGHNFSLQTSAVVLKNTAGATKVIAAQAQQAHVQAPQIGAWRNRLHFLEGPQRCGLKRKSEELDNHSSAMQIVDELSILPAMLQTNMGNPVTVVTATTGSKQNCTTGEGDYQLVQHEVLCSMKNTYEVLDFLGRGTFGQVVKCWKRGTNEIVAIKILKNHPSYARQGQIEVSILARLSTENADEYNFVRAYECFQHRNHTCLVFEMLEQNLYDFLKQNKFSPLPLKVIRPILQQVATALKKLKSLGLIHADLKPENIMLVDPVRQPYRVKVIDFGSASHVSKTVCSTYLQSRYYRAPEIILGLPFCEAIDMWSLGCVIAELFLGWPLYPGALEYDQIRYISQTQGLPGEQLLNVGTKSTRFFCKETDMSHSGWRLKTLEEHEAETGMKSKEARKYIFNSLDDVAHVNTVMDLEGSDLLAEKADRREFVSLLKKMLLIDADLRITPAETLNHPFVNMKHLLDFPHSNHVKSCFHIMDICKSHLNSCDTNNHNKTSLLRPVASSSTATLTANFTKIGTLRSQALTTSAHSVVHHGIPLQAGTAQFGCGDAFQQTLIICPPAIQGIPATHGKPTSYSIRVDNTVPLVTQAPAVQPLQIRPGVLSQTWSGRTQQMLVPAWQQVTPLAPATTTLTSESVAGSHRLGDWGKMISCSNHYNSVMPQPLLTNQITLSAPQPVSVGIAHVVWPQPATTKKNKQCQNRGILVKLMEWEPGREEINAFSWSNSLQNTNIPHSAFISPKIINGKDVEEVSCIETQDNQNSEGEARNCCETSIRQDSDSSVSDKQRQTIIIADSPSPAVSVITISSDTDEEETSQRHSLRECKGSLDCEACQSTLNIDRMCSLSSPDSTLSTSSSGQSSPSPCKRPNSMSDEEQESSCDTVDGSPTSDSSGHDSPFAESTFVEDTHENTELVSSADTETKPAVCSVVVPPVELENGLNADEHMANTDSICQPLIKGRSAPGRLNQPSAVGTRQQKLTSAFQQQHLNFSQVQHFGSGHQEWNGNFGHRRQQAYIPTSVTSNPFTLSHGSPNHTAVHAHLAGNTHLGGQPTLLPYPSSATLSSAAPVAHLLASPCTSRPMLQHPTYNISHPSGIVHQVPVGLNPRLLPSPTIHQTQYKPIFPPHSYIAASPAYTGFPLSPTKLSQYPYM

[10] = target: MAP kinase-interacting serine/threonine-protein kinase 1 (Homo sapiens) (UniProt Q9BUB5); test: Inhibition of MKNK1 (unknown origin) assessed as remaining activity at 1 uM by Kinome scan method relative to control
RAW264.7 = test: Inhibition of MST1/2 (unknown origin) in mouse RAW264.7 cells assessed as H2O2 stimulated MST1/2 autophosphorylation level at 1 to 3 uM by immunoblot analysis; format: cell-based; conditions: dose 1-3 µM
[11] = Acute toxicity in wild-type mouse assessed as ratio of liver weight to body weight at 1 mg/kg,ip administrated twice daily for 7 days; format: organism-based; conditions: in vivo, 168 h, time 7 day
In short: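 Wild-type mice underwent two-thirds partial hepatectomy with vehicle or 1 mg/kg i.p. twice per day, starting with a dose before surgery. Liver/body weight ratio was followed over postoperative days, n = 5; means ± SD.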

[12] = target: Ephrin type-B receptor 2 (Homo sapiens) (UniProt P29323); test: Inhibition of EPHB2 (unknown origin) assessed as remaining activity at 1 uM by Kinome scan method relative to control
[13] = target: Homeodomain-interacting protein kinase 1 (Homo sapiens) (UniProt Q86Z02); test: Inhibition of HIPK1 (unknown origin) assessed as remaining activity at 1 uM by Kinome scan method relative to control
Sequence of Homeodomain-interacting protein kinase 1 (Homo sapiens) (Q86Z02 whole entry, looked up): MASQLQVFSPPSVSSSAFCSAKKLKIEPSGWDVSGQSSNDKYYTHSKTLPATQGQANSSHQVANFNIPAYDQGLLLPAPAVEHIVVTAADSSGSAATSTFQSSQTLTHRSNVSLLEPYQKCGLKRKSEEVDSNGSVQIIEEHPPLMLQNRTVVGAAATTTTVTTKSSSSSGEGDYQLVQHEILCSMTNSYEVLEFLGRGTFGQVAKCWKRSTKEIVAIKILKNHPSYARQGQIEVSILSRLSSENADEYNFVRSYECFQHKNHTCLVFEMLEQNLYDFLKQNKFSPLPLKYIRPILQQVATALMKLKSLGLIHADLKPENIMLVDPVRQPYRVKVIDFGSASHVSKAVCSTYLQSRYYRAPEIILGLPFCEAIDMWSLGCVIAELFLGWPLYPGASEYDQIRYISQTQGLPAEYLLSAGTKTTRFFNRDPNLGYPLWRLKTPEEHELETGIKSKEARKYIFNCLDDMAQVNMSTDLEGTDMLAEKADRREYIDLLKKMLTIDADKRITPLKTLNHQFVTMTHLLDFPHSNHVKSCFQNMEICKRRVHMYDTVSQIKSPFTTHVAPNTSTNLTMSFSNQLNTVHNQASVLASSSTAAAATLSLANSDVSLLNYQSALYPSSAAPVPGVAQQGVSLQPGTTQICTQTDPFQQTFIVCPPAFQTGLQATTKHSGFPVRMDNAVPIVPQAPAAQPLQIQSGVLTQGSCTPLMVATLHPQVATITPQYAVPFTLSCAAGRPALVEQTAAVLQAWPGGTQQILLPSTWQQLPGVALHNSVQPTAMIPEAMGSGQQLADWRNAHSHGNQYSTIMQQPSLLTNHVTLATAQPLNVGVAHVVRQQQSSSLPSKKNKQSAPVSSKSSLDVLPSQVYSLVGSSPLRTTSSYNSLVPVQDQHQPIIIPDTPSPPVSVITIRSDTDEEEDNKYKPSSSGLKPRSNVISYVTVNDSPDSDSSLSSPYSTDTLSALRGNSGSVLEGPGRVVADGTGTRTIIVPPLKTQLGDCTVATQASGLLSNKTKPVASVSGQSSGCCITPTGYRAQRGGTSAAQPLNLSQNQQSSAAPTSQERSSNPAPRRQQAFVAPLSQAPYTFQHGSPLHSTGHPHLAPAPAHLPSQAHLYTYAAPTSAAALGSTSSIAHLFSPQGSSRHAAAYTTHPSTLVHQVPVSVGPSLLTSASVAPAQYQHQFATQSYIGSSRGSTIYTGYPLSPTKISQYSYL

[14] = target: Interleukin-1 receptor-associated kinase 4 (Homo sapiens) (UniProt Q9NWZ3); test: Inhibition of IRAK4 (unknown origin) assessed as remaining activity at 1 uM by Kinome scan method relative to control
Sequence of Interleukin-1 receptor-associated kinase 4 (Homo sapiens) (Q9NWZ3 whole entry, the tested form may be a part): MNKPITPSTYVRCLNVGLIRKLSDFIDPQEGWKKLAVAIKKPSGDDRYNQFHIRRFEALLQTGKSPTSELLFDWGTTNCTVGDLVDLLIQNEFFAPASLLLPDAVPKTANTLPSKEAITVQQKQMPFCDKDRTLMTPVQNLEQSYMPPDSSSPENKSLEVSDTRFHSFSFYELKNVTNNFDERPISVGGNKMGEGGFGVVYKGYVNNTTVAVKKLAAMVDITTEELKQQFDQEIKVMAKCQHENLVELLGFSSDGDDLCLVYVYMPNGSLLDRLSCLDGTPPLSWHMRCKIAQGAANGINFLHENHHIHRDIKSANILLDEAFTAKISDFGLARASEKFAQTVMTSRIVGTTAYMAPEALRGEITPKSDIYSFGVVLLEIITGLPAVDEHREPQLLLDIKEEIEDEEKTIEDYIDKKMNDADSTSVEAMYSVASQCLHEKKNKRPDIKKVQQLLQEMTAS

[15] = target: Ankyrin repeat and protein kinase domain-containing protein 1 (Homo sapiens) (UniProt Q8NFD2); test: Inhibition of ANKK1 (unknown origin) assessed as remaining activity at 1 uM by Kinome scan method relative to control; in short: as §1
[16] = target: Dual specificity mitogen-activated protein kinase kinase 7 (Homo sapiens) (UniProt O14733); test: Inhibition of MKK7 (unknown origin) assessed as remaining activity at 1 uM by Kinome scan method relative to control
[17] = tested on: Proto-oncogene tyrosine-protein kinase receptor Ret (Homo sapiens), P07949 [V804L]; test: Inhibition of RET V804L (unknown origin) assessed as remaining activity at 1 uM by Kinome scan method relative to control
[18] = Acute toxicity in wild-type mouse assessed as ratio of liver weight to body weight at 1 mg/kg,ip administrated daily for 2 months and after 2 weeks drug withdrawal; format: organism-based; conditions: in vivo, 1460 h
In short: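 Liver/body weight ratio in wild-type mice after 1 mg/kg i.p. daily for 2 months, or after a further 2 weeks off drug. n = 6; means ± SD, Student's t test. Vehicle was 0.1% citric acid aqueous solution with 20% Kolliphor HS 15.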

[19] = target: MAP/microtubule affinity-regulating kinase 3 (Homo sapiens) (UniProt P27448); test: Inhibition of MARK3 (unknown origin) assessed as remaining activity at 1 uM by Kinome scan method relative to control
[20] = target: TRAF2 and NCK-interacting protein kinase (Homo sapiens) (UniProt Q9UKE5); test: Inhibition of TNIK (unknown origin) assessed as remaining activity at 1 uM by Kinome scan method relative to control
[21] = target: Ephrin type-B receptor 6 (Homo sapiens) (UniProt O15197); test: Inhibition of EPHB6 (unknown origin) assessed as remaining activity at 1 uM by Kinome scan method relative to control
Sequence of Ephrin type-B receptor 6 (Homo sapiens) (O15197 whole entry): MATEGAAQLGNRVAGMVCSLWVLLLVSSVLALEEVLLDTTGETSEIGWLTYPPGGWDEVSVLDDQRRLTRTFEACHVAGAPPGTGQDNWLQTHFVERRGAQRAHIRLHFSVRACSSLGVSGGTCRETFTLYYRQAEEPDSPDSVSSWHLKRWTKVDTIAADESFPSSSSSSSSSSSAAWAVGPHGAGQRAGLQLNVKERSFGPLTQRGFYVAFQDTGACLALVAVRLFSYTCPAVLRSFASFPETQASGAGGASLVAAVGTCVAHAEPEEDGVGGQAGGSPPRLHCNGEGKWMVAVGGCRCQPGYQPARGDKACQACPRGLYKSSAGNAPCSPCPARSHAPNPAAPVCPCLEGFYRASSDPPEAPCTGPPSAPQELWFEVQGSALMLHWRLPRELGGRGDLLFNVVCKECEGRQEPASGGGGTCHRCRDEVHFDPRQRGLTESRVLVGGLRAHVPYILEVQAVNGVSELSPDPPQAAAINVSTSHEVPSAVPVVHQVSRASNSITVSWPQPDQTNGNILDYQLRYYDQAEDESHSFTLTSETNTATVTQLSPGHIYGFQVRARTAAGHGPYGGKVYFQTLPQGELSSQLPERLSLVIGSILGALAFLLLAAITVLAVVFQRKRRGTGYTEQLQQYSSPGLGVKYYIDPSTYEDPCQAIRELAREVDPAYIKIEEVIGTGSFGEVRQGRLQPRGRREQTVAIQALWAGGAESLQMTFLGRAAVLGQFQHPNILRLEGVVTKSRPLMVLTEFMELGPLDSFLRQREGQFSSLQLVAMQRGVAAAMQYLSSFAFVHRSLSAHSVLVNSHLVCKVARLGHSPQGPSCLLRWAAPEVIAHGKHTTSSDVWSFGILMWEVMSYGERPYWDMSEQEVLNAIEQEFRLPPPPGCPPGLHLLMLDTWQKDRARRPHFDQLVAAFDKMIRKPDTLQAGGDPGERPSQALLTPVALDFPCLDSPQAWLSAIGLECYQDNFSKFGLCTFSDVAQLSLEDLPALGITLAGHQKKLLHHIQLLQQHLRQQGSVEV

[22] = target: Tyrosine-protein kinase ABL1 (Homo sapiens, UniProt P00519, M351T); test: Inhibition of phosphorylated ABL1 M351T mutant (unknown origin) in presence of ATP by enzymatic assay
[23] = target: Phosphatidylinositol 3-kinase catalytic subunit type 3 (Homo sapiens) (UniProt Q8NEB9); test: Inhibition of VPS34 (unknown origin) assessed as remaining activity at 1 uM by Kinome scan method relative to control
Mus musculus = test: Protection against CCl4-induced mouse assessed as low level in collagen deposition at 1 mg/kg, ip administration daily for 10 days by Sirius Red staining; format: functional, organism-based; conditions: Liver, time 10.0 day
[24] = target: Mitogen-activated protein kinase 4 (Homo sapiens) (UniProt P31152); test: Inhibition of ERK4 (unknown origin) assessed as remaining activity at 1 uM by Kinome scan method relative to control
Sequence of Mitogen-activated protein kinase 4 (Homo sapiens) (P31152 whole entry, canonical isoform): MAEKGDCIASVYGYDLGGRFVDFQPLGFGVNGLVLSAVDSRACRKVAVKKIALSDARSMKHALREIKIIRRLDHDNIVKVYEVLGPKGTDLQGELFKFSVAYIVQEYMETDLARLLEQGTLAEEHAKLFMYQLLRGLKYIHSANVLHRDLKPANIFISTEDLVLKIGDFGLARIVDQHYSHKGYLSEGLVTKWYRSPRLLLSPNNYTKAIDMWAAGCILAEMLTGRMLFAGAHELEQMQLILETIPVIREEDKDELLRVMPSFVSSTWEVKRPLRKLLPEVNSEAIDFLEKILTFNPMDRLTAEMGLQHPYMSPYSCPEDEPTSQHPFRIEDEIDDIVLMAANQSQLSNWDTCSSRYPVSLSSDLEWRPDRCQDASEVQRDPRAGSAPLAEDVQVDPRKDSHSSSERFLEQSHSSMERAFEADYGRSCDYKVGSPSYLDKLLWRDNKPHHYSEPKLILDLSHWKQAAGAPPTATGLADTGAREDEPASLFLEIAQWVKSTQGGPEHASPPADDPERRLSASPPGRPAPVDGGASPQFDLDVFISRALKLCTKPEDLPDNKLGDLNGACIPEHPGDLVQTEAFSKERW

[25] = target: Phosphatidylinositol 4,5-bisphosphate 3-kinase catalytic subunit delta isoform (Homo sapiens) (UniProt O00329); test: Inhibition of PIK3CD (unknown origin) assessed as remaining activity at 1 uM by Kinome scan method relative to control
[26] = target: Serine/threonine-protein kinase Nek1 (Homo sapiens) (UniProt Q96PY6); test: Inhibition of NEK1 (unknown origin) assessed as remaining activity at 1 uM by Kinome scan method relative to control

Question: Which Activity [1] does the source give for `CN1C(=O)c2sccc2N(C)c2nc(Nc3ccc(S(N)(=O)=O)cc3)ncc21` here?
Answer: The Activity was 100%.

Question: And the Activity [2]?
Answer: Its Activity is 100%.

Question: What about the Activity [3] of the same molecule?
Answer: Its Activity is 66%.

Question: And the Activity [4]?
Answer: Its Activity is 100%.

Question: What about the Activity [5] of the same molecule?
Answer: Its Activity is 40%.

Question: What about the Activity [6] of the same molecule?
Answer: Its Activity is 73%.

Question: And the Kd (Aurora kinase A)?
Answer: The Kd was 13 nM.

Question: What about the Activity [7] of the same molecule?
Answer: The Activity was 61%.

Question: What about the Activity [8] of the same molecule?
Answer: The Activity was 100%.

Question: And the Activity [9]?
Answer: Its Activity is 100%.

Question: And the Activity [10]?
Answer: The Activity was 100%.

Question: And the inhibition (RAW264.7)?
Answer: The inhibition was “Active”.

Question: What about the Activity [11] of the same molecule?
Answer: The Activity was “Toxic”.

Question: And the Activity [12]?
Answer: Its Activity is 100%.

Question: What about the Activity [13] of the same molecule?
Answer: The Activity was 91%.

Question: And the Activity [14]?
Answer: Its Activity is 100%.

Question: What about the Activity [15] of the same molecule?
Answer: Its Activity is 41%.

Question: And the Activity [16]?
Answer: The Activity was 96%.

Question: And the Activity [17]?
Answer: The Activity was 78%.

Question: And the Activity [18]?
Answer: The Activity was “Toxic”.

Question: And the Activity [19]?
Answer: The Activity was 98%.

Question: And the Activity [20]?
Answer: Its Activity is 71%.

Question: What about the Activity [21] of the same molecule?
Answer: Its Activity is 100%.

Question: What about the IC50 [22] of the same molecule?
Answer: The IC50 was 17.6 nM.

Question: And the Activity [23]?
Answer: Its Activity is 79%.

Question: And the Activity (Mus musculus)?
Answer: Its Activity is “Active”.

Question: And the Activity [24]?
Answer: The Activity was 80%.

Question: What about the Activity [25] of the same molecule?
Answer: Its Activity is 47%.

Question: What about the Activity [26] of the same molecule?
Answer: Its Activity is 95%.
